Measured values from ChEMBL document CHEMBL1148703, “Synthesis and antiviral evaluation of 6-(alkyl-heteroaryl)furo[2,3-d]pyrimidin-2(3H)-one nucleosides and analogues with ethynyl, ethenyl, and ethyl spacers at C6 of the furopyrimidine core” (J Med Chem, 2007).
pEC50, pIC50: −log10 of the molar value.

Columns and labels:
Human alphaherpesvirus 3 [1] = experiment: Antiviral activity against thymidine kinase deficient VZV 07/1 in HEL cells assessed as reduction of virus plaque formation after 5 days; format: functional, organism-based; conditions: Human alphaherpesvirus 3, 07/1, HEL, 120 h
Thymidine kinase = molecular target: T1, Thymidine kinase (Varicella-zoster virus (strain Dumas) (HHV-3) (Human herpesvirus 3), UniProt P09250); experiment: Inhibition of VZV thymidine kinase; parameters: species or system Human alphaherpesvirus 3
T1 sequence (P09250 whole entry): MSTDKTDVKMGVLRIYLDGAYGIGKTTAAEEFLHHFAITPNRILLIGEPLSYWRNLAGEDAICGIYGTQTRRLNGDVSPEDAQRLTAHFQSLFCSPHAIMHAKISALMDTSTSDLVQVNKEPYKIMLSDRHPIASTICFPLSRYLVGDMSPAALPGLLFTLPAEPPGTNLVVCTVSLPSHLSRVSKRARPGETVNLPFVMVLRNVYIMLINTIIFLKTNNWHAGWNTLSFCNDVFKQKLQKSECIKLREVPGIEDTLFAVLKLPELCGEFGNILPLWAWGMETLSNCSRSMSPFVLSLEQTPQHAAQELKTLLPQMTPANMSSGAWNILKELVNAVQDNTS
Summary of the method: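 VZV TK enzyme assay in 50 mM Tris-HCl pH 8.0 with 2.5 mM MgCl2, 10 mM DTT, 2.5 mM ATP, 10 mM NaF, 1.0 mg/mL BSA and 1 µM [CH3-3H]dThd (0.1 µCi). Run 30 min at 37 °C, spotted on DE-81 discs, washed, radioactivity counted.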

[2] = Cytotoxicity against HEL cells assessed as alteration in cell morphology after 3 days; format: cell-based; conditions: human
Human alphaherpesvirus 3 [3] = experiment: Antiviral activity against TK+ VZV YS in HEL cells assessed as reduction of virus plaque formation after 5 days; format: functional, organism-based; conditions: Human alphaherpesvirus 3, YS, 120 h
Human alphaherpesvirus 3 [4] = experiment: Antiviral activity against TK+ VZV OKA in HEL cells assessed as reduction of virus plaque formation after 5 days; format: functional, organism-based; conditions: Human alphaherpesvirus 3, OKA, 120 h
Human betaherpesvirus 5 [5] = experiment: Antiviral activity against HCMV Davis in HEL cells assessed as reduction of virus plaque formation after 7 days; format: functional, organism-based; conditions: Human betaherpesvirus 5, Davis, 168 h
Summary of the method: (§1)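 Confluent HEL fibroblasts were infected with HCMV at 100 pfu per well. After 2 h the residual virus was removed and medium with a range of compound concentrations was added (duplicate). Cells were incubated 7 days at 37 °C, then fixed with ethanol and stained with Giemsa. Virus-induced cytopathicity was scored microscopically, and EC50 was read from graphic plots of % cytopathicity versus concentration.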

[6] = Cytotoxicity against HEL cells after 3 days; format: cell-based; conditions: human
Summary of the method: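 HEL cells were seeded at 5 × 10^3 cells/well and allowed to grow for 24 h. Medium containing graded compound concentrations was then added, followed by 3 days at 37 °C. Cell number was counted with a Coulter counter.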

Human alphaherpesvirus 3 [7] = experiment: Antiviral activity against thymidine kinase deficient VZV YS/R in HEL cells assessed as reduction of virus plaque formation after 5 days; format: functional, organism-based; conditions: Human alphaherpesvirus 3, YS/R, 120 h
Human betaherpesvirus 5 [8] = experiment: Antiviral activity against HCMV AD169 in HEL cells assessed as reduction of virus plaque formation after 7 days; format: functional, organism-based; conditions: Human betaherpesvirus 5, AD169, HEL, 168 h; summary of the method: as §1

Compound	pEC50 (Human alphaherpesvirus 3 [1])	pIC50 (Thymidine kinase)	MCC at 72 h [2]	pEC50 (Human alphaherpesvirus 3 [3])	pEC50 (Human alphaherpesvirus 3 [4])	pEC50 (Human betaherpesvirus 5 [5])	CC50 at 72 h [6]	pEC50 (Human alphaherpesvirus 3 [7])	pEC50 (Human betaherpesvirus 5 [8])
CCCCCCCCCCc1cc2cn([C@H]3C[C@H](O)[C@@H](CO)O3)c(=O)nc2o1	< 4.29	≤ 3.30	≥ 130 µM	7.18	7.03	4.19	> 510 µM	< 4.29	< 3.89
CCCCCCCCC#Cc1cc2cn([C@H]3C[C@H](O)[C@@H](CO)O3)c(=O)nc2o1	–	3.66	–	–	–	–	–	–	–
CCCCCCCC/C=C/c1cc2cn([C@H]3C[C@H](O)[C@@H](CO)O3)c(=O)nc2o1	< 4.32	4.19	≥ 120 µM	6.14	5.92	5.08	230 µM	4.59	4.66
O=c1nc2oc(C#Cc3ccccc3)cc2cn1[C@H]1C[C@H](O)[C@@H](CO)O1	< 3.85	3.31	> 570 µM	4.00	≤ 3.85	< 3.85	> 570 µM	< 3.85	< 3.85
Cc1ccc(C#Cc2cc3cn([C@H]4C[C@H](O)[C@@H](CO)O4)c(=O)nc3o2)cc1	4.44	–	≥ 510 µM	4.39	4.18	< 3.89	510 µM	–	3.29
O=c1nc2oc(CCc3ccccc3)cc2cn1[C@H]1C[C@H](O)[C@@H](CO)O1	< 3.25	–	> 560 µM	–	3.42	< 3.25	> 560 µM	–	< 3.25
Cc1ccc(CCc2cc3cn([C@H]4C[C@H](O)[C@@H](CO)O4)c(=O)nc3o2)cc1	< 3.85	–	540 µM	–	< 3.85	< 3.27	> 540 µM	–	< 3.27
CCCc1ccc(CCc2cc3cn([C@H]4C[C@H](O)[C@@H](CO)O4)c(=O)nc3o2)cc1	< 4.30	< 3.30	≥ 130 µM	≤ 4.30	< 3.89	< 3.89	> 130 µM	< 3.89	< 3.89
CCCCCc1ccc(CCc2cc3cn([C@H]4C[C@H](O)[C@@H](CO)O4)c(=O)nc3o2)cc1	< 3.92	–	≥ 470 µM	–	4.74	< 3.92	> 470 µM	–	< 3.92
CCCCc1ccc(-c2cc3cn([C@H]4C[C@H](O)[C@@H](CO)O4)c(=O)nc3o2)nc1	< 4.00	4.47	> 100 µM	6.44	6.64	< 4.00	> 50 µM	< 4.00	< 4.00
CCCCCc1ccc(-c2cc3cn([C@H]4C[C@H](O)[C@@H](CO)O4)c(=O)nc3o2)nc1	< 4.00	5.38	> 100 µM	–	7.15	< 4.00	> 50 µM	< 4.00	< 4.00
CCCCCCc1ccc(-c2cc3cn([C@H]4C[C@H](O)[C@@H](CO)O4)c(=O)nc3o2)nc1	< 4.00	5.43	> 100 µM	7.35	7.22	< 4.00	> 50 µM	4.15	< 4.00
CCCCCc1ccc(-c2cc3cn([C@H]4C[C@H](O)[C@@H](CO)O4)c(=O)nc3o2)cn1	< 4.70	4.74	100 µM	7.05	6.89	< 4.70	> 50 µM	< 4.70	< 4.70
CCCCCCc1ccc(-c2cc3cn([C@H]4C[C@H](O)[C@@H](CO)O4)c(=O)nc3o2)cn1	< 4.70	4.52	100 µM	7.05	6.85	< 4.70	> 50 µM	< 4.70	< 4.70
CCCCCc1cnc(-c2cc3cn([C@H]4C[C@H](O)[C@@H](CO)O4)c(=O)nc3o2)nc1	< 4.00	4.62	> 100 µM	5.70	5.72	< 4.00	> 50 µM	< 4.00	< 4.00
CCCc1ccc(C#Cc2cc3cn([C@H]4C[C@H](O)[C@@H](CO)O4)c(=O)nc3o2)cc1	< 4.30	–	87 µM	4.57	4.39	5.06	> 120 µM	< 4.30	4.82
CCCCCCc1cnc(-c2cc3cn([C@H]4C[C@H](O)[C@@H](CO)O4)c(=O)nc3o2)nc1	< 4.00	4.82	> 100 µM	6.15	6.20	< 4.00	> 50 µM	< 4.00	< 4.00
CCCC#Cc1ccc(-c2cc3cn([C@H]4C[C@H](O)[C@@H](CO)O4)c(=O)nc3o2)cn1	< 4.70	5.54	≥ 100 µM	7.22	7.05	< 4.70	> 50 µM	< 4.70	< 4.70
CCCCCc1ccc(C#Cc2cc3cn([C@H]4C[C@H](O)[C@@H](CO)O4)c(=O)nc3o2)cc1	4.15	–	470 µM	4.72	4.77	4.96	110 µM	–	4.89
Nc1nc2c(ncn2COCCO)c(=O)[nH]1 [ACYCLOVIR]	–	–	> 220 µM	–	–	–	> 890 µM	–	–
O=c1[nH]c(=O)n([C@H]2C[C@H](O)[C@@H](CO)O2)cc1/C=C/Br [BRIVUDINE]	≤ 4.00	–	> 150 µM	8.00	8.00	–	> 150 µM	≤ 3.89	–
CCCCCc1ccc(-c2cc3cn([C@H]4C[C@H](O)[C@@H](CO)O4)c(=O)nc3o2)cc1 [CF1743]	–	–	> 1.3 µM	–	–	–	–	–	–
Nc1nc2c(ncn2COC(CO)CO)c(=O)[nH]1 [GANCICLOVIR]	–	–	> 200 µM	5.64	–	5.06	> 200 µM	–	–
